# ALR H2O2 inh = blocks human ALR sulfhydryl oxidase activity; purified ALR, DTT oxidation, H2O2 HRP-luminol luminescence; inhibition, % (no concentration beside the values); actives 3.8% (n = 290,000); AID 485317;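 active means mean replicate inhibition above about 79%, with every replicate also reaching it, limit read from the data; inconclusive means only one of the two criteria met; inactive means mean below limit and not every replicate reaching it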
# Target sequence (P55789 whole entry, looked up): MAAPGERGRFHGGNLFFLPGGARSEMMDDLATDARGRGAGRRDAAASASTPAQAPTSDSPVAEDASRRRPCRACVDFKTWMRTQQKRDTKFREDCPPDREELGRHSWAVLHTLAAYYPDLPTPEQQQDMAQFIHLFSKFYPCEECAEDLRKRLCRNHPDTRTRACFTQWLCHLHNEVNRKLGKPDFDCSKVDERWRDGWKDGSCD
# NALP3 yeast inh = inhibitors of NALP3 inflammasome in yeast; Yeast reconstituted NLRP3/ASC/caspase-1, beta-gal luminescence, 24 h; inhibition, % at 10 µM; actives 0.39% (n = 330,000); AID 2825;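 active means inhibition of 50% or more; inactive means inhibition below 50%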
# Pemphigus Ab inh = blocks pemphigus antibody binding to human desmoglein-3; DSG3-coupled beads, scFv-anti-DSG3-GFP binding, flow cytometry; stronger effect = lower value; actives 0.48% (n = 310,000); binding (percent of control), % at 10 µM; AID 588358; P32926;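 active means binding more than 3 SD below its plate's average and above zero; inconclusive means below that plate limit but binding exactly zero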;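 further: hits lower antibody fragment binding to DSG3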
# NALP1 inh = blocks the NALP1 inflammasome reconstituted in yeast; S. cerevisiae NALP1/ASC/caspase-1 growth, X-gal OD620, 72 h; inhibition, % at 10 µM; actives 0.61% (n = 280,000); AID 2071; in the data active means inhibition mostly above about 24%, no sharp cut-off; inactive means mostly below about 32%
# Arr AP2 block = human beta-arrestin and AP2 interaction inhibition; FITC-arrestin peptide / GST-AP2 beads, flow cytometry; AP2 beta2 appendage carries R879A mutation; inhibition, % at 10 µM; actives 0.31% (n = 340,000); AID 504490;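 active means inhibition above a set limit, near 3 SD of compounds lacking own fluorescence, cut at about 54% in these data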
#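 system = GST-tagged AP2 beta2-adaptin appendage (R879A) on 4 µm glutathione beads | reagent = FITC-labelled arrestin peptide probe, 50 nM final | schedule = compound with beads 12 min RT, then probe 1 h RT | signal = HyperCyt-sampled flow cytometry, FL1 channel, ex 488/em 535 nm | read-out = percent response from loss of bead-bound FITC fluorescence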
# PolyA inhibitor = inhibitors of polyadenylation in S. cerevisiae | S. cerevisiae SKY197-pL101 polyadenylation reporter, beta-gal luminescence; efflux-impaired pdr1/pdr3 knockout yeast; score 100 = 6 SD above DMSO | activity score, % at 12 µM | actives 0.02% (n = 300,000);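 active means lowest replicate activity score at least 50, where 100 means six control SD above control mean; inconclusive means lowest score under 50 but half or more replicates reach 50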;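 further: yeast exposed to compound for 9 h at 30 °C; higher score means more reporter readthrough which indicates perturbed polyadenylation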
# A number is an active result; . = inactive; ? = inconclusive; / = no result given. Most compounds without a hit are left out; they make up all but 4.6% or so of the library.
SMILES,ALR H2O2 inh,NALP3 yeast inh,Pemphigus Ab inh,NALP1 inh,Arr AP2 block,PolyA inhibitor
CCc1c(O)nc(SCC(=O)NCc2ccco2)[nH]c1=O,98,.,.,.,.,.
Fc1ccc2c(c1)/C(=N/Nc1ccccn1)CCS2,98.7,.,.,.,.,.
CCCCN1CC(C)(C)[C@H](CC(=O)NC)C1=O,/,/,.,/,/,/
CCN(CC)CCn1c2c(c(SCC(=O)Nc3nccs3)nc1=O)CCCC2,98,.,.,/,.,.
COc1ccc(Nc2nc(-c3ccccc3)nc3ccccc23)c(OC)c1,.,.,.,.,.,.
C[C@@H]1CN([C@@H](C)CO)C(=O)CCCn2nncc2CO[C@H]1CN(C)Cc1ccc2cccnc2c1,/,/,.,/,/,/
Cc1ccc(NC(=O)CSc2nnc(CCC(=O)O)c(=O)[nH]2)cc1,98,.,.,.,.,.
Cc1ccc(C(=O)Nc2ccccc2N2CCCCC2)cc1,/,.,.,.,.,.
CCN(CC)CCn1c(=S)[nH]c2cc3c(cc2c1=O)OCO3,.,.,.,.,.,.
COC(=O)CCN1CCC2CC1c1cc(N3CCCCC3)ccc12 (stereo not given),/,/,.,/,/,/
COc1ccc(OC)c(S(=O)(=O)NC(C)c2cnn(-c3ccccn3)c2C)c1 (stereo not given),.,.,.,.,.,.
O=C(CN1CCOc2ccccc21)NCc1cccs1,99,.,.,.,.,.
Cc1cccc(-n2c(N)cc(=O)nc2SCC(=O)Nc2ccccc2)c1,98,.,.,.,.,.
CCn1c2ccc(C)cc2c2nnc(NN)nc21,99,.,.,.,.,.
Cc1ccn2c(=O)nc(SCC(=O)Nc3ccc4c(c3)OCO4)nc2c1,?,.,.,/,.,.
CC1=NN(c2ccc(C)cc2)C(=O)/C1=C/c1ccc(-c2cc([N+](=O)[O-])ccc2O)o1,/,.,.,.,.,.
CC(=O)c1cccc(NC(=S)NNC(=O)c2ccc(C)c([N+](=O)[O-])c2)c1,.,.,.,.,.,.
CCn1c(=O)c(=O)[nH]c2cc(C(=O)NC(C)c3ccc(S(N)(=O)=O)cc3)ccc21 (stereo not given),97,.,.,.,.,.
Cc1[nH]n(-c2ccccc2)c(=O)c1N=Nc1cccc(C(=O)O)c1,.,.,.,.,.,.
NNc1nc(Nc2ccccc2)nc(Nc2ccccc2)n1,.,.,.,.,.,.
CCCOc1cccc(C2C(C(=O)c3cccs3)=C(O)C(=O)N2CCN2CCOCC2)c1 (stereo not given),/,.,.,.,.,.
C=CCOc1ccc(/C=C/C(=O)OCC(=O)NCc2ccco2)cc1,.,.,.,/,.,.
Cc1ccc2[nH]c(-c3ccccc3)cc(=O)c2c1,.,.,.,.,.,.
O=C(N/N=C1/CCSC1)c1cc(Br)ccc1O,93,.,.,.,.,.
CCC(/C=C1\Sc2ccc(OC)cc2N1CCO)=C\c1sc2ccc(OC)cc2[n+]1CCO,.,.,-40,.,77,/
SMILES,ALR H2O2 inh,NALP3 yeast inh,Pemphigus Ab inh,NALP1 inh,Arr AP2 block,PolyA inhibitor
Clc1ccc2c(c1)C(N1CCNCC1)Cc1ccccc1S2 (stereo not given),.,.,.,.,.,.
Fc1ccc(N2CCN(Cc3ccccn3)CC2)cc1,97,.,.,.,.,.
O=C(CSc1nc(=O)n(CCCN2CCOCC2)c2c1CCCC2)Nc1ccc(F)c(F)c1,.,.,.,/,.,.
Clc1cnc(N/N=C/c2cccs2)c(Cl)c1,86,.,.,.,.,.
N#C/C(=C\c1ccc(N2CCCCC2)o1)C(=O)Nc1cccc(Br)c1,.,.,.,.,.,/
COc1ccccc1N1CCN(C2CCCN(C(=O)CCc3c(C)noc3C)C2)CC1 (stereo not given),94,.,.,.,.,.
NC(=O)c1ccc(NC(=O)c2ccc3c(c2)CCN3S(=O)(=O)c2ccccc2)cc1,.,.,10,.,.,.
CCC(c1nnnn1Cc1ccccc1)N1CCN(c2ccc(OC)cc2)CC1 (stereo not given),96,.,.,.,.,.
CCCn1nc(NS(=O)(=O)c2cccc3nonc23)c2cc3cccc(C)c3nc21,97,.,.,.,.,.
CCOc1ccc(NC(=O)C2CCN(S(=O)(=O)c3cccs3)CC2)cc1,.,.,/,39,.,.
CC(C)c1ccc(NC2CCCN(C(=O)c3ccnn3C)C2)cc1 (stereo not given),?,.,.,.,.,.
CCCCCCSc1nc(O)c(C2OC(=O)c3c2ccc(OC)c3OC)c(=O)n1-c1ccccc1 (stereo not given),98,.,.,.,.,.
Cc1ccc(Oc2coc3cc(OC(=O)c4cccs4)ccc3c2=O)cc1,/,.,.,.,.,.
CCN(CC)CCn1c(=S)[nH]c2ccc(Br)cc2c1=O,96.7,.,.,.,.,.
C/C(=N\OC(=O)c1ccc(Br)cc1)c1ccccn1,.,.,/,.,.,.
COc1cccc(CNc2ccc3c(c2)ncn3C(C)C)c1OC,91.9,.,.,.,.,.
CCN(CC)c1ccc(NC(=S)NC(=O)C2CCC2)cc1,99,.,.,.,.,.
CCCn1c(N)c(N(CCOC)C(=O)Cc2ccc(S(=O)(=O)N3CCOCC3)s2)c(=O)[nH]c1=O,.,.,.,/,.,.
CCOc1ccc(/C=N/N2C(C)CCCC2C)cc1OC (stereo not given),/,.,.,.,.,.
c1ccc(N/N=C2\CCCc3ccccc32)nc1,.,.,/,.,.,.
Cn1ncc2c1NC(c1ccc(F)cc1)SCC2=O (stereo not given),/,/,.,/,/,/
Fc1ccc(Nc2c3c(nc4ccccc24)CCC3)cc1,95,.,.,.,.,.
O=C(/C=C\Nc1ccccc1Br)c1ccc2c(c1)OCO2,.,.,.,.,.,.
Cc1ccccc1C(=O)Nc1nnc(S(=O)(=O)N2CCCCCC2)s1,/,.,-6.6,.,.,.
CC(C)Cc1nnc(NS(=O)(=O)Cc2ccccc2)s1,.,.,.,43.6,.,.
O=C(CSc1ccccn1)Nc1ccc(Br)cn1,.,.,.,.,.,.

# Assay outcomes: PubChem BioAssay, several laboratories
